High-throughput results deposited in PubChem BioAssay by several laboratories.
PostGolgi yeast – growth inhibition of a yeast mutant, post-Golgi transport screen; post-Golgi transport phenotypic cell assay; inhibition, % at 10 µM; 98,000 tested, 0.9% active;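 note: yeast cells grown in 1536-well plates; yeast grown about 18 h at 30C before absorbance read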
Cav3 T inh – blocks human Cav3.2 T-type calcium channel | O95180 | B-score at 10 µM | Cav3.2-expressing cells, Fluo-4 calcium fluorescence FDSS; stronger effect = lower value | 100,000 tested, 4% active;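 active = single-dose well whose peak fluorescence ratio is a statistical outlier from its plate by either plate-standardised score or position-corrected B-score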
tolC growth inh – growth inhibitors of E. coli BW25113 tolC mutant; OD615; growth inhibition, % at 10 µM (by protocol); 65,000 tested, 2.2% active;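 active = growth inhibition at or above a cutoff equal to the mean over every tested compound plus 3 SD, cut at about 60% in these data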;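 note: growth measured after 20 h incubation at 37 °C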
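Test system: tolC-deleted E. coli BW25113; medium: LB with kanamycin 50 µg/mL; compound: single-point testing at 10 µM; incubation: 20 h compound exposure of bacteria at 37 °C; signal: OD at 615 nm; evaluation: growth inhibition in percent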
PostGolgi ctrl – inhibits growth of the yeast control strain. efflux-deficient yeast background strain, growth absorbance A615, 16 h. inhibition, % at 10 µM. 98,000 tested, 5% active. AID 738
E coli WT exp – E. coli BW25113 growth inhibition, expanded screen. AID 710. 98,000 tested, 0.15% active. growth inhibition, % at 100 µM. OD600 absorbance;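 active = growth inhibition above about 50% at one test dose, limit read from the data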;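 note: growth measured after 20 h incubation at 37 °C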
Each line names hits and unclear results; the compound was inactive in the other large screens. A selection: hits, their analogues and other compounds. The true share with any hit is near 8.4%. Cut-off read from the data, not from the text of the source, unless noted: active = inhibition above about 30%; inactive = the rest.

Brc1cc(Br)c2ncnc(N3CCCCC3)c2c1	tolC growth inh 100
CCOC(=O)C1CCCc2c1[nH]c1c(C(N)=O)cccc21 (stereo not drawn)	PostGolgi ctrl 34 (no result: tolC growth inh)
CCn1c(SCC(=O)Nc2nc(-c3ccc(C)cc3)cs2)nnc1-c1ccccc1	none (no result: tolC growth inh)
CCN1CCN(C(=O)c2cnn3c(C(F)F)cc(-c4ccc(C)cc4)nc23)CC1	none
CCc1nc(NCCc2ccccn2)c2nnn(Cc3ccccc3F)c2n1	none
CCC(C)(C)NC(=O)C(c1ccco1)N(C(=O)CNC(=O)c1cccs1)c1cccnc1 (stereo not drawn)	none (no result: PostGolgi yeast, tolC growth inh, PostGolgi ctrl, E coli WT exp)
CN1CCN(c2c(F)cc3c(=O)c(C(=O)O)cn4c3c2SCC4)CC1	tolC growth inh 100, E coli WT exp 100 (no result: Cav3 T inh)
CCN(CC(=O)Nc1c(C(=O)OC)[nH]c2ccc(C)cc12)c1ccc2c(c1)OCO2	PostGolgi ctrl 52.8
CCOC(=O)C1=C(N)N2C(=O)C(C)SC2=C(C(=O)OC)C1c1ccccc1OC (stereo not drawn)	PostGolgi yeast 110, PostGolgi ctrl 75 (no result: Cav3 T inh)
CCOC(=O)N1CCC(N(C(=O)Nc2ccc(CC)cc2)C(C)CC)CC1 (stereo not drawn)	PostGolgi ctrl 30
COc1ccccc1NCc1nnc(SCC(=O)N/N=C/c2ccco2)n1-c1ccc(Cl)cc1Cl	none (no result: tolC growth inh)
COc1cccc(CNc2cc(CSc3ccc(Cl)cc3)nc(C)n2)c1	Cav3 T inh -8.2 (no result: tolC growth inh)
Cc1nn(Cc2ccccc2Cl)c2sc(C(=O)NCCCn3ccnc3)cc12	none
COc1ccccc1NC(=O)c1nn(-c2cccc(C(F)(F)F)c2)ccc1=O	none (no result: Cav3 T inh, tolC growth inh)
COc1cc(NC(=O)Cc2cccs2)cc(OC)c1	none
O=C(Nc1scc(-c2cccs2)c1C(=O)O)c1cccs1	tolC growth inh 75
CCOC(=O)C1CCN(c2ncnc3c2oc2ccc(Cl)cc23)CC1	PostGolgi ctrl 33
CCN(CC)S(=O)(=O)c1cccc(-c2nnc(SCCCC(=O)c3ccccc3)o2)c1	Cav3 T inh -5.3
C(=C\c1ccccc1)/CSc1nnc(-c2ccccc2)n1Cc1ccco1	Cav3 T inh -5.8 (no result: tolC growth inh)
COc1cccc(-c2nnc(NC(=O)c3ccc(S(=O)(=O)N4CC(C)OC(C)C4)cc3)o2)c1 (stereo not drawn)	tolC growth inh 98 (no result: Cav3 T inh)
CCn1c(=NC(=O)CN2C(=O)CCC2=O)sc2c(OC)ccc(OC)c21	none
COc1ccc(-n2c(SCC(=O)Nc3nccs3)nnc2-c2ccoc2C)cc1	none (no result: tolC growth inh)
CCOc1cccc(SCc2noc(C(=O)NCCOC)c2C(=O)O)c1	PostGolgi ctrl 33 (no result: tolC growth inh)
CCC(=O)NC(=S)NNC(=O)c1ccc(OC)cc1	E coli WT exp 75 (no result: Cav3 T inh, tolC growth inh)
CCCn1c(CN2CCN(C(=O)c3ccco3)CC2)nc2c1c(=O)n(C)c(=O)n2C	PostGolgi ctrl 35
CSCc1nnc(NC(=O)c2ccc(S(=O)(=O)N(CC(C)C)CC(C)C)cc2)o1	Cav3 T inh -6, tolC growth inh 99
O=C(CCCn1nnc(-c2cccnc2)n1)c1ccc(F)cc1	none
Cc1ccc2[nH]c3c(c2c1)CCC3=O	none
COc1cccc(C(=O)NC2CCN(C(=O)N3c4ccccc4Sc4ccccc43)CC2)c1	Cav3 T inh -3.9 (no result: tolC growth inh)
Cn1nnnc1P(=O)(c1ccccc1)c1ccccc1	none
O=C1c2ccccc2S(=O)(=O)N1CCOc1ccccc1	none
O=C(COC(=O)C1(c2ccc(F)cc2)CCCC1)N1CCN(C(=O)c2ccco2)CC1	Cav3 T inh -5.4
O=S(=O)(/C=C/c1ccccc1)Nc1ccc2c(c1)OCO2	Cav3 T inh -7.4
CCN(c1ccccc1)S(=O)(=O)c1ccc(OCc2c(C)noc2C)cc1	Cav3 T inh -4.4
CCCN(CCC)C(=O)c1cc(-c2ccc3c(c2)OCO3)nc2ccccc12	none (no result: tolC growth inh)
COc1ccc(Nc2nc(NCc3ccco3)nc(N/N=C/c3ccccc3)n2)cc1	Cav3 T inh -7.6 (no result: tolC growth inh)
Cc1ccc(-c2cccc(C3CC=CC4C3C(=O)N(Cc3ccccc3)C4c3ccc(C(F)(F)F)cc3)c2)cc1 (stereo not drawn)	none (no result: PostGolgi yeast, tolC growth inh, PostGolgi ctrl, E coli WT exp)
O=C(N1CCCCC1)C1(c2ccccc2)CCOCC1	none
c1ccc2c(c1)oc1c(N3CCN(Cc4ccc5c(c4)OCO5)CC3)ncnc12	tolC growth inh 100
c1coc(CNCc2cccs2)c1	none (no result: PostGolgi yeast, tolC growth inh, PostGolgi ctrl, E coli WT exp)
CCn1c(=NC(=O)c2ccc(N3C(=O)CCC3=O)cc2)sc2c(OC)ccc(OC)c21	PostGolgi yeast 37
[O-][n+]1onc2c1CCc1nnc(-c3ccccc3)cc1-2	PostGolgi ctrl 32
COc1ccc(C[C@H]2c3cc(O)c(OC)cc3CC[N+]2(C)[O-])cc1O (stereo partly drawn)	none (no result: PostGolgi yeast, tolC growth inh, PostGolgi ctrl, E coli WT exp)
COc1cccc(-c2nn(C)c3sc(C(=O)Nc4ccc5c(c4)OCCO5)cc23)c1	PostGolgi ctrl 36.8
O=C(NCc1ccc2c(c1)OCO2)C1CC(c2ccc(Cl)cc2)=NO1 (stereo not drawn)	Cav3 T inh -5.58 (no result: tolC growth inh)
Cc1ccc(C(C(=O)NC2CCCC2)N(C(=O)Cc2cccs2)c2ccc(C)c(C)c2)o1 (stereo not drawn)	Cav3 T inh -2.31 (no result: tolC growth inh)
CCN(CC)c1ccc(NC(=O)CN2CCN(CC(=O)Nc3ccc(F)cc3)CC2)cc1	none (no result: Cav3 T inh)
CC1CCC(C(=O)c2c(O)c3ccccc3oc2=O)CC1 (stereo not drawn)	none (no result: tolC growth inh)
CCn1c(SCC(=O)O)nnc1C1CCCCC1	PostGolgi ctrl 31
C=CCn1c(SC(C)C(=O)NCCC2=CCCCC2)nc2ccccc2c1=O (stereo not drawn)	Cav3 T inh -6.1, PostGolgi ctrl 32 (no result: tolC growth inh)
C/C=C(/C)C(=O)OC1c2c(ccc3ccc(=O)oc23)OC(C)(C)C1OC(=O)/C(C)=C\C (stereo not drawn)	Cav3 T inh -5.1 (no result: PostGolgi yeast, tolC growth inh, PostGolgi ctrl, E coli WT exp)
COc1ccc(/C=C(\NC(=O)c2ccccc2)C(=O)N/N=C/c2ccncc2)cc1	none (no result: tolC growth inh)
COC(=O)C(NNc1ccccc1)(NC(=O)c1cccc(F)c1)C(F)(F)F (stereo not drawn)	none (no result: tolC growth inh)
CC1CN(c2ccc(Oc3ccccc3)cc2)c2nc3c(c(=O)[nH]c(=O)n3C)n2C1 (stereo not drawn)	none
O=C(c1cc(Br)c(Br)s1)N1CCN(C/C=C/c2ccccc2)CC1	PostGolgi ctrl 46 (no result: tolC growth inh)
Cc1cc(C)c(NC(=O)C(C)c2cccc(C(=O)c3ccccc3)c2)c(C)c1 (stereo not drawn)	Cav3 T inh -5.51 (no result: tolC growth inh)
CCc1cc2c(=O)c(-c3nc4ccccc4n3C)coc2c(CN2CCN(C)CC2)c1O	none
O=C(Cn1nnc2c(cnn2-c2ccccc2)c1=O)N1CCN(c2ccccc2F)CC1	PostGolgi ctrl 37
CC1=C(CC[C@@H](C)CO)OC2CC3C4CCC5CC(O)CCC5(C)C4CC(=O)C3(C)C12 (stereo partly drawn)	none (no result: PostGolgi yeast, tolC growth inh, PostGolgi ctrl, E coli WT exp)
CCOc1ccc(-c2[nH]ncc2Oc2ccccc2OCC)c(O)c1	PostGolgi yeast 91, tolC growth inh 95, PostGolgi ctrl 57
c1ccc2c(c1)Cc1cc(CN3CCOCC3)ccc1-2	none
OC(CCCCN1CCCCC1)c1ccccc1 (stereo not drawn)	none
O=C(c1cnccn1)N(c1ccccc1)C1(C(=O)NC2CCCC2)CCCCC1	none (no result: Cav3 T inh)
COc1cccc(C(=O)Nc2ccc(N(C)C)cc2)c1OC	none
COC(=O)c1sccc1NC(=O)c1cccnc1	none
